This assay is described as follows: Inhibition of Saccharomyces cerevisiae alpha-glucosidase using p-nitrophenyl-alpha-D-glucopyranoside as substrate preincubated for 15 mins. The procedure, abridged: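 Yeast enzyme at 0.6 U/mL in 0.1 M potassium phosphate buffer, pH 6.8. It was preincubated at 37 °C with test compound in water containing 0.5% DMSO. The reaction was started with 5.0 mM PNPG solution in the same buffer and incubated at 37 °C. It was stopped with 0.2 M Na2CO3 in phosphate buffer. Released p-nitrophenol was read at 405 nm, with IC50 as the output.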

Among the data in ChEMBL document CHEMBL2406974, “Xanthone glycoside constituents of Swertia kouitchensis with α-glucosidase inhibitory activity” (J Nat Prod, 2013) are IC50 values, retold here.

The structures appear in SMILES notation. pIC50: −log10 of the molar value.

As a reminder, the pIC50 is −log10 of the IC50, conventionally taken in molar units. A lower pIC50 goes with a large IC50. With `COc1cc(O[C@@H]2O[C@H](CO[C@@H]3OC[C@@H](O)[C@H](O)[C@H]3O)[C@@H](O)[C@H](O)[C@H]2O)c2c(=O)c3c(OC)c(O)ccc3oc2c1OC`, the negative-log IC50 (pIC50) is 2.82.

`COc1cc(O[C@@H]2O[C@H](CO[C@@H]3OC[C@@H](O)[C@H](O)[C@H]3O)[C@@H](O)[C@H](O)[C@H]2O)c2c(=O)c3c(OC)c(OC)ccc3oc2c1OC`: the pIC50 was 3.42.

In the case of `COc1cc(O[C@@H]2O[C@H](CO)[C@@H](O)[C@H](O)[C@H]2O)c2c(=O)c3c(OC)c(O)ccc3oc2c1O`, the pIC50 is 3.15.

In turn, `COc1cc(O[C@@H]2O[C@H](CO[C@@H]3OC[C@@H](O)[C@H](O)[C@H]3O)[C@@H](O)[C@H](O)[C@H]2O)c2c(=O)c3c(OC)ccc(OC)c3oc2c1` had a pIC50 of 3.44.

`COc1cc(O[C@@H]2O[C@H](CO[C@@H]3OC[C@@H](O)[C@H](O)[C@H]3O)[C@@H](O)[C@H](O)[C@H]2O)c2c(=O)c3c(OC)c(OC)cc(OC)c3oc2c1` gave a pIC50 of 3.43.

Regarding `COc1ccc(O)c2c(=O)c3c(O)cc(O[C@@H]4O[C@H](CO[C@@H]5OC[C@@H](O)[C@H](O)[C@H]5O)[C@@H](O)[C@H](O)[C@H]4O)c(OC)c3oc12`, the pIC50 is 3.74.

Compound `COc1cc(O[C@@H]2O[C@H](CO[C@@H]3O[C@H](CO)[C@@H](O)[C@H](O)[C@H]3O)[C@@H](O)[C@H](O)[C@H]2O)c2c(=O)c3cccc(OC)c3oc2c1` had a pIC50 of 3.02. This pIC50 lies 0.72 log units lower than the previous one.

Consider `COc1cc(O[C@@H]2O[C@H](CO[C@@H]3O[C@H](CO)[C@@H](O)[C@H](O)[C@H]3O)[C@@H](O)[C@H](O)[C@H]2O)c2c(=O)c3c(O)ccc(OC)c3oc2c1`, for which the pIC50 was 3.16.

Turning to `COc1cc(O)c2c(=O)c3c(O)c(O[C@@H]4O[C@H](CO)[C@@H](O)[C@H](O)[C@H]4O[C@@H]4O[C@@H](C)[C@H](O)[C@@H](O)[C@H]4O)ccc3oc2c1`, the pIC50 is less than 2.77.

Consider `COc1cc(O)c2c(=O)c3c(O[C@@H]4O[C@H](CO)[C@@H](O)[C@H](O)[C@H]4O)c(O[C@@H]4O[C@@H](C)[C@H](O)[C@@H](O)[C@H]4O)ccc3oc2c1`, for which the pIC50 is 3.15.

Regarding `COc1cc(O[C@@H]2O[C@H](CO[C@@H]3OC[C@@H](O)[C@H](O)[C@H]3O)[C@@H](O)[C@H](O)[C@H]2O)c2c(=O)c3c(O)c(OC)ccc3oc2c1`, the pIC50 is 3.35.

The compound `C[C@H]1O[C@H](O[C@H]2[C@H](O)[C@@H](O)[C@@H](O[C@H]3[C@H](O)[C@@H](O)C(O)O[C@@H]3CO)O[C@@H]2CO)[C@H](O)[C@@H](O)[C@@H]1N[C@H]1C=C(CO)[C@@H](O)[C@H](O)[C@H]1O` (some centres undefined) [ACARBOSE] gave a pIC50 of 3.20. This pIC50 and that of the compound before are within 0.2 log units of each other.

Regarding `O=c1c2cc(O)c(O)cc2oc2cc(O)c([C@@H]3O[C@H](CO)[C@@H](O)[C@H](O)[C@H]3O)c(O)c12` [MANGIFERIN], the pIC50 was 3.53.

For the compound `COc1cc(O)c2c(=O)c3c(O[C@@H]4O[C@H](CO)[C@@H](O)[C@H](O)[C@H]4O)ccc(O)c3oc2c1` [SWERTIANOLIN], the pIC50 is 3.90.
